Hits are enriched below; roughly 3.8% of the tested compounds scored in any of these assays.
KCNK3 block: human KCNK3 channel inhibition, primary screen. O14649. CHO-KCNK3 thallium flux, FluxOR fluorescence; active compounds read low. B-score at 10 µM. hit rate 0.84% among 340,000. AID 602410;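 active = B-score under library mean minus 4 SD, starting fluorescence ratio at most library mean plus 5 SD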;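 note: more negative B-score means stronger inhibition of thallium flux through KCNK3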
Target sequence (O14649 whole entry, looked up): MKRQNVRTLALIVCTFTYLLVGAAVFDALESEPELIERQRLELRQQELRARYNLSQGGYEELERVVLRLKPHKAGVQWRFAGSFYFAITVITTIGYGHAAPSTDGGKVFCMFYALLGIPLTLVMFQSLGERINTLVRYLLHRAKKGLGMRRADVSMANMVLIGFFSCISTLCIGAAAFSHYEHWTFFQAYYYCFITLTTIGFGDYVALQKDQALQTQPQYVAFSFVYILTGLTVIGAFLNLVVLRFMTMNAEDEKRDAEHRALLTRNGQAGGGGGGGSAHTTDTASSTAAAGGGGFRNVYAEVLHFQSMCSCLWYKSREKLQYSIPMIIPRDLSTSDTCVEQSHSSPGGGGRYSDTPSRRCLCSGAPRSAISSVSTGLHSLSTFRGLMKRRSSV
Kir21 block: blocks the mouse Kir2.1 inward-rectifier potassium channel; HEK293-Kir2.1, FluxOR thallium flux fluorescence; active compounds read low; B-score at 10 µM; hit rate 0.85% among 310,000; AID 1672;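 active = fluorescence ratio B-score at or below minus 3 SD of library scores, with starting-brightness B-score within 2 SD, cut at about -4.2 in these data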;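 note: channel flux triggered by added potassium and thallium sulfate stimulus; B-score of peak minus minimum fluorescence over baseline after thallium stimulus; more negative B-score means stronger Kir2.1 block with less thallium influx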
KCNK9 inh: inhibitors of human KCNK9 two-pore domain potassium channel; Q9NPC2; HEK293 KCNK9, FluxOR thallium flux fluorescence; active compounds read low; B-score at 10 µM; hit rate 1.2% among 310,000; AID 488922;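 active = ratio B-score over 3 SD below the library mean, with starting fluorescence within 5 SD of its mean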;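 note: negative B-score means less thallium flux so channel inhibition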
KCNQ1 inh: inhibitors of human KCNQ1 potassium channel | P51787 | AID 2642 | hit rate 1.3% among 310,000 | B-score at 10 µM | CHO-K1 KCNQ1, FluxOR thallium flux fluorescence; active compounds read high;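 active = compounds whose thallium flux B-score, printed positive for inhibition, exceeds three library SD while starting fluorescence stays within three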;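 note: channel opened by potassium depolarization with thallium stimulus after 20 min compound exposure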
hERG rescue: compounds protecting human hERG from proarrhythmic drug block. activation (rescue from dofetilide block), less the hit threshold, % at 10 µM. AID 1511. hit rate 0.51% among 310,000. CHO-hERG, FluxOR thallium flux, dofetilide IC70 present. Q12809;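 active = activation above the mean of controls blocked by dofetilide plus 5 SD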;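 note: thallium influx through hERG after potassium depolarization seen as dye fluorescence rise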
KCNQ1 act: potentiators or activators of human KCNQ1 potassium channel. B-score at 10 µM. AID 2648. hit rate 0.35% among 310,000. CHO-K1 KCNQ1, thallium flux FluxOR fluorescence; active compounds read high;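 active = fluorescence ratio B-score, a plate-corrected score, at least three library SD, with initial intensity B-score within 5 SD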
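assay system = CHO-K1 cells stably expressing KCNQ1 | medium = assay buffer, equal DMSO in all wells | timing = 37 °C overnight plating, 90-min dark dye load, 20-min compound pretreatment | measured by = kinetic FluxOR thallium fluorescence, 10-s 1-Hz baseline, 110-s post-stimulus read | measure = fluorescence change relative to baseline, converted to B score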
KCNK9 inh conf: confirmation of human KCNK9 potassium channel inhibitors; HEK293 KCNK9 cells, FluxOR thallium flux fluorescence; inhibition, % at 10 µM; hit rate 43% among 4,900; shares compounds with KCNK9 inh;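 active = thallium signal inhibited by more than 5 SD of the compound-free buffer control wells, on both duplicate plates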;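 note: 0% = assay buffer control wells without compound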
Kir21 sel: tests whether KCNK9 modulators also affect mouse Kir2.1. shares compounds with KCNK9 inh. Kir2.1 cells, FluxOR thallium flux fluorescence. inhibition, % at 10 µM. hit rate 4% among 4,900;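 active = thallium signal drop more than 5 SD beyond the mean of the no-compound control wells, seen in both duplicate plates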;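 note: signal is fluorescence rise after thallium addition divided by baseline fluorescence; plate controls were assay buffer only for no effect and full block by chlorpromazine control for full effect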
KCNK9 uninduced: non-induced cell nonspecific activity of KCNK9 modulators; shares compounds with KCNK9 inh; non-induced KCNK9-HEK293, FluxOR thallium flux; inhibition, % at 10 µM; hit rate 40% among 4,900; AID 492997;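 active = thallium signal drop beyond 5 SD of the untreated control mean, on both duplicate plates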;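 note: plate controls were buffer only IC0 wells for no effect and SID17386958 at its maximal inhibitory level for full effect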
KCNK3 inh conf: human KCNK3 channel inhibition, confirmation assay; CHO-KCNK3 thallium flux, FluxOR fluorescence; 0% buffer, 100% carvedilol maximal block; shares compounds with KCNK3 block; ratio percent of control, % at 10 µM; AID 651638; hit rate 99% among 2,400;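 active = ratio percent of control, averaged over triplicates, above buffer control mean plus 5 SD, cut at about 64% in these data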;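 note: ratio is the fluorescence rise from min to max over baseline after thallium stimulus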
KCNK3 uninduced: activity in cells without induced KCNK3 expression. thallium flux ratio (lower = more inhibition) at 10 µM. hit rate 40% among 2,400. shares compounds with KCNK3 block. non-induced KCNK3 parental cells, FluxOR thallium flux; active compounds read low;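 active = thallium flux ratio, averaged over three wells, more than 5 SD below the buffer control mean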;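 note: host cells are CHO cells without KCNK3 induction; ratio is peak minus trough fluorescence over baseline then normalized to buffer controls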
* marks the source's active call; other numbers are inactive results; i = inactive; · = no result given.

SMILES	KCNK3 block	Kir21 block	KCNK9 inh	KCNQ1 inh	hERG rescue	KCNQ1 act	KCNK9 inh conf	Kir21 sel	KCNK9 uninduced	KCNK3 inh conf	KCNK3 uninduced
Brc1ccc(CNc2cc3c(cc2Br)OCCO3)cc1	i	1.68	-9.13*	i	-3.4	i	28.5%*	i	42.0%*	103.3*	i
CN1/C(=C/c2cccc[n+]2CCO)Sc2ccccc21	i	0.44	i	i	-4.1	i	·	·	·	·	·
CCN(CC)S(=O)(=O)c1ccc(N2CCOCC2)c(NC(=O)c2ccccc2)c1	i	0.42	i	i	-15.2	i	·	·	·	·	·
COc1ccccc1Cn1c(-c2ccccc2OC)nc2ccccc21	-9.12*	0.98	-11.3*	i	-13.7	i	25.5%*	i	47.5%*	109.3*	i
C=CCC(c1ccccc1F)N(CCN1CCOCC1)C(=O)Nc1cccc(Cl)c1 (configuration not stated)	-8.94*	-0.26	-12.9*	i	-14.4	i	57.0%*	i	39.5%*	127.3*	0.14*
COc1cc(/C=C/C(=O)OCC(=O)N2CCC(Cc3ccccc3)CC2)ccc1O	i	-0.11	i	i	-15.5	i	i	i	i	·	·
Cc1cc(NC(=O)c2cccc(COc3ccc(Br)cc3)c2)no1	-8.88*	0.94	-11.2*	i	-9.2	i	i	i	i	65.3*	i
CCC1(c2ccccc2)NC(=O)N(CC(=O)Nc2cccc(S(=O)(=O)N3CCCCC3)c2)C1=O (configuration not stated)	i	·	·	·	·	·	·	·	·	·	·
COc1ccc(C)cc1NC(=O)CSc1nnc(COc2ccccc2)n1Cc1ccco1	i	0.26	i	i	-15.2	i	·	·	·	·	·
C/C(=N\NC(=S)NCCc1ccccc1)c1ccc(Cl)cc1	i	1.34	i	i	-0.2	i	i	i	i	·	·
C/C=C(/CCC1NCCc2c1[nH]c1ccccc21)[Si](C)(C)C (configuration not stated)	i	·	·	·	·	·	·	·	·	·	·
CCOC(=O)c1cnn(-c2ncnc3sc4c(c23)CCC4)c1N	i	-0.68	i	i	-9.6	i	·	·	·	·	·
Cn1nc(-c2ccccc2)c(-c2nc(-c3cccc(Cl)c3)no2)c1Cl	-8.83*	-0.86	-9.55*	i	-9.8	i	33.0%*	i	29.5%*	103.0*	i
c1ccc(N2CCN(c3ncnc4scc(-c5cccs5)c34)CC2)cc1	-8.88*	-0.07	-13.3*	i	-9.9	i	42.5%*	i	35.5%*	148.3*	0.111*
CCC(C)n1c(SCC(=O)Nc2cc(C(C)(C)C)nn2-c2ccccc2)nc2ccccc2c1=O (configuration not stated)	i	0.06	-8.2*	10*	-4.7	i	40.0%*	i	37.5%*	104.7*	0.131*
Cc1ccc(-c2nc(C#N)c(N3CCCCC3)o2)cc1	i	0.01	i	i	-3.5	i	·	·	·	·	·
O=C(Nc1nc(-c2ccc(Cl)s2)cs1)c1cccs1	-8.87*	1.29	-9.16*	i	-14.4	i	i	i	31.5%*	97.0*	i
CCNc1ccc(Br)cc(C(=O)/C=C/c2ccccc2Cl)c1=O	i	-0.87	i	i	-23.1	i	·	·	·	·	·
CCc1ccccc1NS(=O)(=O)c1ccc(OC)c2ncccc12	i	-2.93	i	i	-15.5	i	·	·	·	·	·
COC(=O)c1ccsc1NC(=O)CN1CCN(c2ccc(F)cc2)CC1	i	-0.27	-11.1*	i	-8.2	i	i	i	28.0%*	105.0*	i
CN(CCCOc1ccccc1Br)Cc1ccccc1	i	-2.22	i	i	-0.2	i	·	·	·	·	·
Cc1cccc(NC(=S)N/N=C/c2cccn2Cc2ccc(F)cc2)c1	-9.3*	-2.11	-13.6*	i	-4.7	i	60.5%*	i	i	62.7*	i
COn1c(SCc2cccc(Cl)c2)nc2ccccc2c1=O	-10.9*	-0.38	-9.66*	i	-2.1	i	50.0%*	i	i	84.0*	i
COc1ccc2ccc(=O)oc2c1CC=C(C)C	-11.6*	0.02	-15.3*	i	-12.1	i	71.5%*	i	38.0%*	104.0*	i
Cc1cc(C)nc(NC(=NCCc2c[nH]c3ccccc23)NC(=O)c2ccco2)n1	-9.01*	1.91	-15.2*	i	-20.6	i	30.0%*	i	i	134.7*	0.152*
SMILES	KCNK3 block	Kir21 block	KCNK9 inh	KCNQ1 inh	hERG rescue	KCNQ1 act	KCNK9 inh conf	Kir21 sel	KCNK9 uninduced	KCNK3 inh conf	KCNK3 uninduced
Cc1ccc(C)c(CN2CCCN(Cc3cc(C)ccc3C)S2(=O)=O)c1	-10.7*	0.02	-18.8*	i	-6.6	i	75.5%*	i	41.0%*	87.0*	i
O=C(CN1CCN(C(c2ccccc2)c2ccccc2)CC1)NC(=O)NCc1ccco1	i	0.84	i	i	-8.1	i	·	·	·	·	·
CCC(Oc1ccccc1)C(=O)Nc1ccccc1N1CCCC1 (configuration not stated)	-12.7*	-5.46*	-11.5*	i	-12.0	i	59.0%*	45.0%*	74.0%*	111.0*	i
O=c1ccc2ccc(OCCOc3cccc(Cl)c3)cc2o1	i	-1.26	-9.51*	i	-15.5	i	32.5%*	i	41.5%*	99.7*	i
CCOCCCNC(=O)CN1C(=O)C(CC)Oc2ccccc21 (configuration not stated)	i	-0.13	i	i	0.1	i	·	·	·	·	·
O=C(NCCCn1ccnc1)c1cc([N+](=O)[O-])cc([N+](=O)[O-])c1	i	0.17	i	i	-10.8	i	·	·	·	·	·
CNC(=O)Nc1cccc(-c2cc(-c3c(Cl)cccc3Cl)no2)c1	-17.2*	0.49	-15.1*	i	-9.0	i	54.0%*	i	44.0%*	122.3*	0.157*
